Measurements as given in PMC10173409 (Science translational medicine, 2023).
Read-outs that look alike come from different tables or passages of the source.

Tests used:
mouse corneal epithelium [1] = assay: Corneal epithelial barrier function, fluorescein staining in vivo
immune cells [2] = assay: Toxic effect on immune cells; conditions: discussion summary
[3] = test system: amikacin-resistant P. aeruginosa, mouse corneas; assay: Treatment of established P. aeruginosa keratitis; format: in vivo; conditions: for total leukocytes, neutrophils and macrophages, P. aeruginosa treatment: 3 times daily, as early as one day post-treatment, Fig. 6C-F; for disease severity over the 3-day treatment course, P. aeruginosa: 5 μg in liposomes topical 3 times daily
Method in brief: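 Scarified C57BL/6J corneas (one per mouse) inoculated with amikacin-resistant P. aeruginosa (10⁵ CFU). From 24 h post-infection: test peptide in phosphatidylcholine/stearylamine/cholesterol liposomes (5 μg in 5 μl), or liposome vehicle, applied topically three times daily for 1 or 3 days. Blinded 0-16 clinical score from four opacity/epithelial features. Corneal CD45⁺ leukocytes, Ly6B.2⁺F4/80⁻ neutrophils and F4/80⁺ macrophages counted by flow cytometry.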

[4] = test system: human telomerase-immortalized corneal epithelial (hTCEpi) cells; assay: MTT cell viability; format: cell-based; conditions: discussion summary
Method in brief: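 hTCEpi (telomerase-immortalized human corneal epithelial) cells incubated 24 h with test peptide at 200 μg/ml (0.02% w/v), with a scrambled peptide as control. Viability was read by MTT assay.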

S. aureus, mouse corneas [5] = assay: Treatment of established S. aureus keratitis; format: in vivo; conditions: for infectious load, S. aureus treatment: 5 μg in liposomes, 3 times daily, Fig. 7G
Method in brief: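 C57BL/6J mice, both sexes, 10–12 wk. Corneas scarified with three 26g needle abrasions, inoculated with S. aureus 10⁶ CFU. From 24 h post-infection, 5 μg test peptide in 5 μl liposome mix (phosphatidylcholine/stearylamine/cholesterol) or liposome vehicle given topically three times daily for 1 or 3 days. Blinded daily scoring of four features (0–4 each, total 0–16). Endpoint CFU from corneal homogenates plated on tryptic soy agar.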

mouse corneal epithelium [6] = assay: Corneal wound healing; format: in vivo; conditions: 0.1% topical, 2.5 μg peptide three times within 24 h, 6 h and 24 h after wounding, vs saline and SC10, Fig. S1E
Method in brief: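 C57BL/6J mice, both sexes, 10–12 wk, anesthetised i.p. with ketamine/dexmedetomidine, reversed with atipamezole. Central 2 mm corneal epithelium removed with blade. Wounds got topical saline or test peptide (2.5 μg) three times within 24 h. Defects stained with 0.38% fluorescein immediately, 6 h and 24 h post-injury; stained area measured. One cornea per mouse.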

[7] = test system: cell surface/endosomal TLR3; assay: media poly; format: cell-based, mouse; conditions: neutrophils, high-molecular-weight poly(I:C) 1 μg/ml added to media; Fig. 1D
Method in brief: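 Thioglycolate-elicited mouse peritoneal neutrophils (collected day 1, DMEM/2% FBS) were stimulated with high-molecular-weight poly(I:C) (1 μg/ml) added to medium, alone or with test peptide, at 37°C/5% CO₂. Phospho-NFκB p65⁺ and phospho-IRF3⁺ cells were quantified by intracellular flow cytometry. Mean ± SD, N = 3 replicates.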

hTCEpi cells = assay: TUNEL assay of DNA fragmentation; format: cell-based, human; conditions: 24-h incubation, Fig. S1B
[8] = test system: amikacin-resistant P. aeruginosa keratitis isolate, mouse corneas; assay: Prophylaxis of P. aeruginosa keratitis; format: in vivo; conditions: 0.1% (5 μg) topical once 30 min before infection; 24 h; P < 0.01; Fig. 5D, E
Method in brief: (§1)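 C57BL/6J mice (both sexes, 10-12 wk), anesthetized with ketamine/dexmedetomidine i.p. One cornea per mouse, scarified with three 26g-needle abrasions. 5 μl test peptide (0.1% in saline, 5 μg) applied once, 30 min before amikacin-resistant P. aeruginosa 10⁵ CFU or S. aureus 10⁶ CFU. At 24 h: homogenate CFU on tryptic soy agar; collagenase-digested corneas analysed by flow cytometry for CD45⁺, Ly6B.2⁺F4/80⁻ and F4/80⁺ cells. n = 8-10, two experiments.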

[9] = test system: thioglycolate-elicited mouse peritoneal macrophages; assay: LPS/LTA-induced cytokine secretion from macrophages, ELISA; format: cell-based; conditions: for dose dependence of cytokine inhibition, macrophages: 50, 100 or 200 μg/ml, 8 h, Fig. S2; for cytokine suppression at 24 h, macrophages: 24 h post-ligand stimulation, Fig. S3
Method in brief: (§2)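 C57BL/6J mice injected i.p. with 1 ml 3% thioglycolate. Peritoneal neutrophils collected day 1 (DMEM), macrophages day 3 (RPMI, 6 h adherence), both 2% FBS, 1x10⁵ cells/well after RBC lysis. Stimulated with P. aeruginosa LPS or S. aureus LTA (500 ng/ml); test peptide (50, 100 or 200 μg/ml) added 30 min before or after. Incubated 8 or 24 h, 37°C/5% CO₂. Supernatant IL-6, TNFα, G-CSF, CXCL1, CXCL2, CXCL10 measured by ELISA.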

[10] = test system: TLR2, mouse peritoneal neutrophils; assay: TLR2 endocytosis in neutrophils, flow cytometry; format: cell-based; conditions: peptide alone 200 μg/ml (LTA 500 ng/ml), 1 h; Fig. 4C
Method in brief: (§3)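 Thioglycolate-elicited C57BL/6J peritoneal neutrophils (day 1) or adherent macrophages (day 3) incubated 1 h with test peptide alone. TLR2 localisation assessed by flow cytometry as cell-surface versus intracellular staining.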

red blood cells = assay: Hemolysis; format: cell-based; conditions: for toxic effect on blood cells: discussion summary; for hemolysis (amount of hemoglobin released): vs untreated samples, Fig. S1C
[11] = ref [20]; cited from earlier work
[12] = test system: thioglycolate-elicited mouse peritoneal neutrophils; assay: LPS/LTA-induced cytokine secretion from neutrophils, ELISA; format: cell-based; conditions: for dose dependence of cytokine inhibition, neutrophils: 50, 100 or 200 μg/ml, 8 h, Fig. S2; for cytokine suppression at 24 h, neutrophils: 24 h post-ligand stimulation, Fig. S3
Method in brief: as §2

[13] = test system: TLR2, mouse peritoneal macrophages; assay: TLR2 endocytosis in macrophages, flow cytometry; format: cell-based; conditions: peptide alone 200 μg/ml (LTA 500 ng/ml), 1 h; Fig. 4D
Method in brief: as §3

S. aureus, mouse corneas [14] = assay: Prophylaxis of S. aureus keratitis; format: in vivo; conditions: 0.1% (5 μg) topical once 30 min before 10^6 CFU, 24 h; for bacterial burden, S. aureus prophylaxis: Fig. 5H; for immune cell infiltration, S. aureus prophylaxis: Fig. 5I, J
Method in brief: as §1

Pseudomonas aeruginosa = conditions: ref [20]; cited from earlier work
human MD2/TLR4 complex = assay: MD2 blocking assay; format: binding; conditions: for inhibition of LPS binding to MD2/TLR4 beads (in words): 30-min preincubation, peptide 60 μM, FITC-LPS 1 μg/ml, Fig. 3A; for inhibition of LPS binding to MD2/TLR4 beads with soluble MD2: soluble MD2 1 μg/ml present during preincubation with peptide 60 μM, Fig. 3B
Method in brief: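 Human MD2/TLR4-conjugated latex beads incubated with test peptide (60 μM), without or with soluble MD2 (1 μg/ml). Beads washed, then incubated with FITC-LPS (1 μg/ml). Percentage of LPS⁺ beads quantified by flow cytometry. Mean ± SEM, n = 3-5 independent experiments.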

MD2/TLR4 complex = assay: LPS displacement assay; format: binding, human; conditions: 60 μM, 30 min; Fig. 3E
Method in brief: (§4)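 Beads conjugated with human MD2/TLR4 complex or TLR2 were preincubated with FITC-LPS or FITC-LTA (1 μg/ml) respectively, PBS-washed, then mixed with test peptide (60 μM). Percentage of ligand-positive beads was measured by flow cytometry. Mean ± SEM, n = 3-5 independent experiments.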

TLR2 = assay: LTA displacement assay; format: binding, human; conditions: 60 μM, 30 min; Fig. 3F
Method in brief: as §4

[15] = ref [49], [50]; cited from earlier work
bacteria = conditions: high-salt media; ref [49], [50]; cited from earlier work
Staphylococcus aureus = conditions: ref [20]; cited from earlier work
[16] = ref [20]; cited from earlier work; remark: listed apart in the source
immune cells [17] = test system: immune cells

Row | Substance | total leukocytes, neutrophils and macrophages, P. aeruginosa treatment ([3]; 5 μg in liposomes) | toxic effect on corneal epithelial cells [4] | infectious load, S. aureus treatment (S. aureus, mouse corneas [5]) | barrier restoration after wounding (re-epithelialization) (mouse corneal epithelium [6]) | apoptosis (hTCEpi cells) | infiltrated leukocytes, neutrophils and macrophages, P. aeruginosa prophylaxis [8] | dose dependence of cytokine inhibition, macrophages [9] | cytokine suppression at 24 h, macrophages [9] | TLR2 internalization, neutrophils [10] | toxic effect on blood cells (red blood cells) | hemolysis (amount of hemoglobin released) (red blood cells) | dose dependence of cytokine inhibition, neutrophils [12] | cytokine suppression at 24 h, neutrophils [12] | TLR2 internalization, macrophages [13] | bacterial burden, S. aureus prophylaxis (S. aureus, mouse corneas [14]) | immune cell infiltration, S. aureus prophylaxis (S. aureus, mouse corneas [14]) | corneal barrier function, fluorescein staining (mouse corneal epithelium [1]; mouse, in vivo) | inhibition of LPS binding to MD2/TLR4 beads (in words) (human MD2/TLR4 complex) | inhibition of LPS binding to MD2/TLR4 beads with soluble MD2 (human MD2/TLR4 complex) | disease severity over the 3-day treatment course, P. aeruginosa ([3]; Fig. 6A, B) | also measured
1 | Benzalkonium chloride [BAK, reference compound] |  |  |  |  |  |  |  |  |  |  |  |  |  |  |  |  |  |  |  |  | corneal barrier function, fluorescein staining (mouse corneal epithelium [1]; mice, one topical application at 0.1% in saline, Fig. S1D): high degree of fluorescein penetration
2 | GGLSSVGGGS [KAMP10] | substantially reduced | no detectable toxic effect | substantially reducing the infectious load | substantially accelerated | did not induce apoptosis | significantly reduced | dose-dependent | effective suppression | triggered internalization of TLR2 | no detectable toxic effect | no difference from the baseline of untreated samples | dose-dependent | effective suppression | triggered internalization of TLR2 | alleviated | alleviated | remained stain-free | effectively inhibited subsequent LPS binding | inhibitory effect was abolished |  | toxic effect on immune cells (immune cells [2]): no detectable toxic effect; relative effect on disease severity, P. aeruginosa treatment ([3]; KAMP10 vs KAMP18C, 5 μg in liposomes, 1 DAT, Fig. 6A, B): effect more prominent; p65 and IRF3 phosphorylation, media poly(I:C) [7]: inhibited p65 and IRF3 phosphorylation; binding affinity for LPS [11]: modest binding affinity; bactericidal mechanism, P. aeruginosa (Pseudomonas aeruginosa): perforated Pseudomonas aeruginosa membrane
3 | GLSGVGSGSG [SC10, reference compound] |  |  |  | in contrast to saline and SC10 |  |  |  |  |  |  |  |  |  |  |  |  | stain-free similarly to the SC10- or saline-treated controls | but not SC10, effectively inhibited |  | severity progression or lack of improvement | displacement of LPS from MD2/TLR4 beads (in words) (MD2/TLR4 complex): as opposed to SC10; displacement of LTA from TLR2 beads (in words) (TLR2): as opposed to SC10
4 | LL-37 |  |  |  |  |  |  |  |  |  |  |  |  |  |  |  |  |  |  |  | severity progression or lack of improvement | LPS- and LTA-neutralizing activity [15]: known LPS- and LTA-neutralizing activities; bactericidal activity of LL-37 (bacteria): characterized bactericidal activities in high-salt media
5 | RAIGGGLSSVGGGSSTIK [KAMP18C] | substantially reduced | no detectable toxic effect | substantially reducing the infectious load | substantially accelerated | did not induce apoptosis | significantly reduced | dose-dependent | effective suppression | triggered internalization of TLR2 | no detectable toxic effect | no difference from the baseline of untreated samples | dose-dependent | effective suppression | triggered internalization of TLR2 | alleviated | alleviated | remained stain-free | effectively inhibited subsequent LPS binding | inhibitory effect was abolished |  | bactericidal mechanism, S. aureus (Staphylococcus aureus): caused major damage to the cell envelope of Staphylococcus aureus; relative effect on disease severity, S. aureus treatment (S. aureus, mouse corneas [5]; KAMP18C vs KAMP10, 5 μg in liposomes, Fig. 7A, B): more effective against S. aureus infection; binding affinity for LTA [16]: modest binding affinity; toxic effect on immune cells (immune cells [17]): no detectable toxic effect
